In ChEMBL document CHEMBL1932980, “Structure-activity relationships of 2-amino-3-aroyl-4-[(4-arylpiperazin-1-yl)methyl]thiophenes. Part 2: Probing the influence of diverse substituents at the phenyl of the arylpiperazine moiety on allosteric enhancer activity at the A₁ adenosine receptor” (Bioorg Med Chem, 2012) one finds Activity, inhibition and fold change (FC) data, which are given here for seven molecules.

Test [1] concerns the target T1, Adenosine receptor A1 (Homo sapiens) (UniProt P30542).
T1 sequence (whole entry): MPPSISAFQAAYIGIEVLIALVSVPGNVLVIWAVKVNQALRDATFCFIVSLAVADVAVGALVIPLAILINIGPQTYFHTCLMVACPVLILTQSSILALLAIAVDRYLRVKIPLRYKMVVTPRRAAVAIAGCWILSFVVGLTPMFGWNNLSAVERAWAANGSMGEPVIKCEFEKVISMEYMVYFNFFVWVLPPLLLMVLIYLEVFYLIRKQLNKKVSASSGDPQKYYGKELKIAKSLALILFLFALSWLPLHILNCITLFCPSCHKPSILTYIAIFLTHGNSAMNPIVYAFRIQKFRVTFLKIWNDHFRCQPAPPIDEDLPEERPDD
Briefly: Allosteric enhancer activity at recombinant human A1 adenosine receptor expressed in CHO cells assessed as change in forskolin-induced cAMP production at 0.01 uM after 6 mins by radioimmunoassay. The test is classed as functional, cell-based. The gist of the method: (§1)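 hA1CHO cells (about 8000 fmol/mg protein) thawed from low-passage stocks, grown in Ham's F-12 with 10% FBS and G-418, then plated 48 h. Test compound at 0.01, 0.1, 1 or 10 µM with CPA (0.05–0.1 nM) for 6 min at 36 °C. Stopped with HCl (final 50 mM). cAMP in acidified extracts measured by radioimmunoassay. Reference enhancer run in each experiment. Four experiments per concentration.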

For test [2], the target named is T1, Adenosine receptor A1 (Homo sapiens). Description: Allosteric enhancer activity at recombinant human A1 adenosine receptor expressed in CHO cells assessed as change in forskolin-induced cAMP production at 0.1 uM after 6 mins by radioimmunoassay. The test is classed as functional, cell-based. The gist of the method:
as §1
(Changes in cAMP serve as a functional read-out for many G protein-coupled receptors.)

Test [3] shares this target. Description: Allosteric enhancer activity at recombinant human A1 adenosine receptor expressed in CHO cells assessed as change in forskolin-induced cAMP production at 1 uM after 6 mins by radioimmunoassay. The test is classed as functional, cell-based. The gist of the method:
as §1

The target is the same in test [4]. Briefly: Allosteric enhancer activity at recombinant human A1 adenosine receptor expressed in CHO cells assessed as change in forskolin-induced cAMP production at 10 uM after 6 mins by radioimmunoassay. It is filed as functional, cell-based. The gist of the method:
as §1

For test [5] the target is unchanged. Description: Displacement of [3H]DPCPX from recombinant human A1 adenosine receptor expressed in CHO cells at 10 uM after 120 mins by scintillation counting. It is filed as cell-based. The gist of the method: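 Membranes from hA1CHO cells incubated with 1 nM [3H]DPCPX in 50 mM Tris–HCl pH 7.4 at 25 °C for 120 min. Compound added from a 100-fold DMSO stock, so 1% DMSO final, also present in controls. Bound ligand separated on GF/B filters and counted by scintillation. Result given as % of control specific binding.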
(In general: Displacement assays read how much labelled ligand stays bound in the presence of the test substance.)

In test [6] the target is Adenosine receptor A2a (Homo sapiens) (UniProt P29274). Briefly: Displacement of [3H]ZM241385 from recombinant human A2A adenosine receptor expressed in CHO cells at 10 uM after 60 mins by scintillation counting. It is filed as cell-based. The gist of the method: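 Membranes from hA2ACHO cells incubated with 1 nM [3H]ZM 241385 in 50 mM Tris–HCl, 10 mM MgCl2, pH 7.4 at 4 °C for 60 min. Compound added from a 100-fold DMSO stock, 1% DMSO final, also in controls. Separated by GF/B filtration and counted by scintillation. Result given as % of control specific binding.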
Sequence of Adenosine receptor A2a (Homo sapiens) (P29274 whole entry): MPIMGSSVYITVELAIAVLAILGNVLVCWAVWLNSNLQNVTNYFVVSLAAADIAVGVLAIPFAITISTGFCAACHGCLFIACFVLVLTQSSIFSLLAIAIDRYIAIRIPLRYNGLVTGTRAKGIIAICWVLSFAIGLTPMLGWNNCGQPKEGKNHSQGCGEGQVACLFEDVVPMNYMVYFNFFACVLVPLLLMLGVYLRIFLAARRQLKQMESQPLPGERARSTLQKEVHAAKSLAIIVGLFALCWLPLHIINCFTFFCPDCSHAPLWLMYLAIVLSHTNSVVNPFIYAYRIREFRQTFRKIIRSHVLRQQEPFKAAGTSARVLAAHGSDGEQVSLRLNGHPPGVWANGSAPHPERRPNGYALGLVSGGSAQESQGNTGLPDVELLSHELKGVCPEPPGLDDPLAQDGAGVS

Test [7] has as its target T2, Adenosine receptor A3 (Homo sapiens) (UniProt P0DMS8).
T2 sequence (whole entry): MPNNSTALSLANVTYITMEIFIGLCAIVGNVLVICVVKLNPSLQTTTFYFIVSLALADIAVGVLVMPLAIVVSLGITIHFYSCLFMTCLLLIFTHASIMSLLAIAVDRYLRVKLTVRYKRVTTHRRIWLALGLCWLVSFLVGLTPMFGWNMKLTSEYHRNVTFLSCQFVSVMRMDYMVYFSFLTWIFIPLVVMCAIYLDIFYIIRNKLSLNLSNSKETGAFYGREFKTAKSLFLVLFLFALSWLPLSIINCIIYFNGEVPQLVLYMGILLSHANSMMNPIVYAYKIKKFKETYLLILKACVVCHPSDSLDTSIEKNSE
Description: Displacement of [3H]MRE3008F20 from recombinant human A3 adenosine receptor expressed in CHO cells at 10 uM after 120 mins by scintillation counting. The test is classed as cell-based. The gist of the method: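 Membranes from hA3CHO cells incubated with 2 nM [3H]MRE 3008F20 in 50 mM Tris–HCl, 10 mM MgCl2, 1 mM EDTA, pH 7.4 at 4 °C for 120 min. Compound added from a 100-fold DMSO stock, 1% DMSO final, also in controls. Separated by GF/B filtration and counted by scintillation. Result given as % of control specific binding.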

Test [8] has as its target T1, Adenosine receptor A1 (Homo sapiens). Briefly: Binding affinity to recombinant human A1 adenosine receptor allosteric site expressed in CHO cells assessed as [3H]CCPA Bmax shift at 10 uM after 90 mins relative to control. It is filed as cell-based. The method in brief:
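Saturation binding of [3H]CCPA (0.05–20 nM) to hA1CHO membranes. Membranes pretreated with adenosine deaminase 3 UI/mL for 30 min at 37 °C. Run in triplicate, 90 min at 25 °C, in 50 mM Tris–HCl pH 7.4, with or without test compound at final 10 µM. Nonspecific binding taken with 1 µM R-PIA. Bmax fitted by LIGAND. Shift is the fold of Bmax increase over control.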

For test [9] the target is unchanged. Description: Binding affinity to recombinant human A1 adenosine receptor allosteric site expressed in CHO cells assessed as [3H]DPCPX Bmax shift at 10 uM after 90 mins relative to control. The test is classed as cell-based. The method in brief:
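Saturation binding of [3H]DPCPX (0.05–20 nM) to hA1CHO membranes, run in triplicate, 90 min at 25 °C, in 50 mM Tris–HCl pH 7.4, with or without test compound at final 10 µM. Nonspecific binding taken with 1 µM DPCPX. KD and Bmax fitted by LIGAND. Shift is the fold of Bmax increase over control.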

Test [10] shares this target. Description: Binding affinity to recombinant human A1 adenosine receptor allosteric site expressed in CHO cells assessed as potentiation of CCPA-induced [3H]DPCPX displacement at 10 uM after 90 mins relative to control. The test is classed as cell-based. The method in brief: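 Competition of CCPA (0.01 nM–1 µM) against 1 nM [3H]DPCPX on hA1CHO membranes, run in triplicate, 90 min at 25 °C, in 50 mM Tris–HCl pH 7.4, with or without test compound at 10 µM. Nonspecific binding taken with 1 µM DPCPX. Ki by Cheng–Prusoff. Shift = Ki(CCPA)/Ki(CCPA + 10 µM compound).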

Each structure is given as a SMILES string.

By inhibition is commonly meant the change of the read-out against control, counted positive when it falls. For the molecule `Nc1scc(CN2CCN(Cc3ccc(F)cc3)CC2)c1C(=O)c1ccc(Cl)cc1`, the Activity in [1] was 2.2%; in [2], -3.9%; in test [3] it was -34%; in test [4], -82%. Also, the inhibition in test [5] was determined as 0%; in [6], 0%; in test [7] it was 1%. In addition, the fold change (FC) in [8] stood at 3.7; in test [9], 0.9; in test [10], 3.1.

Turning to `Nc1scc(CN2CCN(CCCc3ccc(Cl)cc3)CC2)c1C(=O)c1ccc(Cl)cc1`, the Activity in test [1] is 0%; in test [2], -3%; in test [3], -30%; in test [4], -76%. In addition, the inhibition in test [5], in [6] and in test [7] was 0% each time. In addition, the fold change (FC) in [8] was 1.6; in test [9] it was 0.9; in [10], 1.6.

For the molecule `Nc1scc(CN2CCN(c3ccc(Cl)c(C(F)(F)F)c3)CC2)c1C(=O)c1ccc(Cl)cc1`, the Activity in test [1] was -2.5%; in [2], -12%; in test [3], -47%; in [4], -60%. The inhibition in [5] was 0%; in test [6] it was 0%; in [7], 3%. The fold change (FC) in test [8] worked out at 5.7; in test [9] it was 1; in test [10], 4.5.

For `Nc1scc(CN2CCN(c3ccc(F)c(Cl)c3)CC2)c1C(=O)c1ccc(Cl)cc1`, the Activity in test [1] is 4.2%; in test [2] it was -21%; in test [3], -60%; in test [4], -78%. Further, the inhibition in [5], in test [6] and in test [7] was 0% in each case. The fold change (FC) is 7 in test [8], 1.1 in test [9] and 5.5 in test [10].

For the molecule `Nc1scc(CN2CCN(C(=O)c3ccc(Cl)cc3)CC2)c1C(=O)c1ccc(Cl)cc1`, the Activity in [1] is -6.2%; in test [2] it was -10%; in test [3], -34%; in [4], -60%. Also, the results for the inhibition in test [5], in test [6] and in test [7] were 1%, 0% and 0%, respectively. In addition, the figures for the fold change (FC) in [8], in test [9] and in [10] were 1.6, 0.9 and 1.6, respectively.

Consider `Nc1scc(CN2CCN(c3ccncc3)CC2)c1C(=O)c1ccc(Cl)cc1`, for which the Activity in [1] is -4%; in test [2], 1.4%; in test [3], -8.3%; in [4] it was -15%. The inhibition was 1% in test [5], 0% in test [6] and 2% in test [7]. For the same molecule, the results for the fold change (FC) in test [8], in test [9] and in test [10] were 1.1, 0.9 and 1.2, respectively.

For `Nc1scc(CN2CCN(c3ccc(F)c(F)c3)CC2)c1C(=O)c1ccc(Cl)cc1`, the Activity is -3.2% in [1], -34% in [2], -78% in test [3] and -87% in [4]. Moreover, the inhibition in test [5] was 0%; in [6], 0%; in test [7], 1%. The fold change (FC) in [8] is 7.2; in test [9], 1.1; in [10], 5.5.
